Laboratory results published in PubChem BioAssay AID743256 (The Scripps Research Institute Molecular Screening Center, 2014).
The campaign covered roughly 2,900 compounds. About 1,300 (45%) were called active. The set was probably picked from earlier hits. Not all results are given here. Unmarked numbers belong to inactive results.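 Rule for the calls: active = mean inhibition over the triplicate runs exceeds the activity threshold set in the earlier primary screen (cut at about 20% in these data); inactive = the rest.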

These compounds were tested against Disintegrin and metalloproteinase domain-containing protein 10 (Homo sapiens) (UniProt O14672) (assay: ADAM10 inhibitors, counter-screen for ADAM17 exosite inhibitor project, biochemical, FRET, human ADAM10 (AID 743256;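 note: 0% = DMSO wells and 100% = marimastat wells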)). Details: recombinant ADAM10, EDANS/DABCYL FRET peptide cleavage, 3 h; at 6.95 µM; active compounds read high.
Chain of Disintegrin and metalloproteinase domain-containing protein 10 (Homo sapiens) (O14672 214-748 limits assumed): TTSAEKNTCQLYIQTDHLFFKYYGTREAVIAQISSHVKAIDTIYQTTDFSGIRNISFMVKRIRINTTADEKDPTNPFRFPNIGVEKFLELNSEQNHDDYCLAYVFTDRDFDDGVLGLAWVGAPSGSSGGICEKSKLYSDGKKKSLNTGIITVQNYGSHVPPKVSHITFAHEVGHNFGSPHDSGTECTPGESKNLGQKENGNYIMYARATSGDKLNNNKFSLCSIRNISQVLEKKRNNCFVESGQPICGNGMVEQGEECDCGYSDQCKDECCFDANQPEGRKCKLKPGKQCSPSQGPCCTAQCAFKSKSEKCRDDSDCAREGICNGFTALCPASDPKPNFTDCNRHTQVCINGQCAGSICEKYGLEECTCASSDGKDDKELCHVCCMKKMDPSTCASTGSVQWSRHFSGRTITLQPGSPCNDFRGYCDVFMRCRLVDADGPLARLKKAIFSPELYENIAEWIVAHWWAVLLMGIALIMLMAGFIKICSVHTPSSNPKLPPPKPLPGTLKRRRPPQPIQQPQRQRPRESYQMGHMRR
Outline: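 System: human ADAM10 metalloprotease enzyme in a cell-free biochemical assay; amount: enzyme 2X stock at 20 nM; signal: FRET fluorescence readout; also added: EDANS/DABCYL DM2 peptide, 2X stock 20 µM; control set: 1 µM marimastat (high) and DMSO (low); times: 30 min plus 3 h, 25 °C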
With `CC(C)(C)OC(=O)N1CCC(NC(=O)c2[nH]cnc2C(=O)N[C@@H](Cc2ccccc2)C(=O)OCc2ccccc2)CC1` the inhibition was 35.8% (active). With `CC(C)C(=O)Nc1cccc(NC(=S)NC(=O)C(c2ccccc2)c2ccccc2)c1` the inhibition was 31.3% (active). `O=C(COc1ccc(Cl)cc1)N1CCN(c2cccc(C(F)(F)F)c2)CC1` was tested, and the inhibition was 18.6%. With `O=C1/C(=C\c2ccsc2)NC(=S)N1c1ccccc1` the inhibition was 10.1%. With `Cc1ccc(-c2n[nH]c(=S)n2/N=C/c2cc3c(cc2[N+](=O)[O-])OCO3)cc1` the inhibition was 4.16%. In the case of `Cc1ccc(Cn2nnc3c(=O)[nH]c(C4CCN(S(=O)(=O)/C=C/c5ccccc5)CC4)nc32)cc1`, the inhibition is reported as 41.6% (active). Compound `CCOc1ccc(Nc2nc(Cc3nnc(SCC(=O)c4ccc(C)cc4)o3)cs2)cc1` has an inhibition of 17.9%. In the case of `Cc1cc(NC(=O)CN2C(=O)NC(CC(C)C)C2=O)no1` (stereo not given), the inhibition is reported as 26.2% (active). Work on `CCN1C(=O)C(CC(=O)Nc2cc(C)ccc2C)SC1=Nc1ccc(S(N)(=O)=O)cc1` (stereo not given) yielded an inhibition of 5.34%. In the case of `O=C(C[C@H]1C(=O)N(c2ccc(F)c(F)c2)C[C@@H]1Cc1ccccc1)Nc1ccccc1`, the inhibition is reported as 26.5% (active). With `COc1cccc(NC(=O)C2C(c3ccccc3)C2(Cl)Cl)c1` (stereo not given) the inhibition was 34.2% (active). For `COC(C(=O)Nc1ccc(S(=O)(=O)Nc2ccc(C)c(C)c2)cc1)c1ccccc1` (stereo not given), the inhibition was 29.4% (active). `CCCCCC(=O)N1C[C@H](O)[C@@H](n2cc(COC(=O)c3ccccc3)nn2)C[C@@H]1c1ccc(C)cc1` was tested, and the inhibition was 22.1% (active). For `CN(C(=O)c1cccc(NC(=O)Cc2cccc([N+](=O)[O-])c2)c1)C1CCCCC1`, the inhibition was 19.9% (active). With `Cc1ccc(OCc2nnc(SC/C=C/c3ccccc3)n2Cc2ccco2)cc1` the inhibition was 18.7%. `NNC(=O)C1CCCn2c1nc1sc3c(c1c2=O)CCCC3` (stereo not given) showed an inhibition of -9.79%. With `CCOc1ccc(N2C(=O)CC(N(CCc3ccc(OC)c(OC)c3)C(=S)Nc3ccccc3)C2=O)cc1` (stereo not given) the inhibition was 4.08%. For `O=C(OCc1ccc(-c2ccccc2)cc1)c1cccc(O)c1`, the inhibition was 22.9% (active). `COc1ccc(C(=O)C2CCCN(S(=O)(=O)c3cccc(C)c3)C2)c(C)c1` (stereo not given) gave an inhibition of 11.7%. For `Cc1ccc(-n2c(COc3ccccc3)nnc2SCC(=O)Nc2ccc3c(c2)OCCO3)cc1`, the inhibition was 25.8% (active). `O=C(Cc1ccc(Cl)c(Cl)c1)Nc1ccc(SC(F)F)cc1` was tested, and the inhibition was 43.3% (active). `CS(=O)(=O)Nc1cccc(C2=NN(S(=O)(=O)c3ccccc3)C(c3cccs3)C2)c1` (stereo not given) gave an inhibition of 11.9%. With `COc1cc(NC(=O)CCS(=O)(=O)c2ccc3c(c2)oc(=O)n3C)cc(OC)c1` the inhibition was 11.3%. Compound `Cc1ccc(S(=O)(=O)NCCSc2ccccc2)cc1[N+](=O)[O-]` has an inhibition of 6.91%. `Cc1ccc(C)c(NC(=S)NNC(=S)Nc2ccc(C(C)C)cc2)c1` was tested, and the inhibition was 32.5% (active). Compound `COc1ccc(C(N)c2csc(NC(=O)Nc3cccc(C(F)(F)F)c3)n2)cc1` (stereo not given) has an inhibition of 14.4%. `N/C(Cc1ccc([N+](=O)[O-])cc1)=N\OC(=O)COc1ccc2ccccc2c1` showed an inhibition of 11.5%. In the case of `O=C(CSCc1ccc(Br)cc1)Nc1ccc(S(=O)(=O)N2CCCCCC2)cc1`, the inhibition is reported as 23% (active). `COc1cc(C2CC(=O)N3CN(Cc4ccccc4)CSC3=C2C#N)ccc1OCc1ccccc1` (stereo not given) was tested, and the inhibition was 26.5% (active). `Cc1ccc(/C=N/NC(=O)CSc2nc3ccccc3o2)cc1` was tested, and the inhibition was 5.15%. In the case of `O=C1NC(=O)C(c2ccc(Cl)cc2)N1` (stereo not given), the inhibition is reported as 6.62%. With `CC(=O)Nc1ccc(S(=O)(=O)Oc2ccc(Br)cc2C(=S)N2CCOCC2)cc1` the inhibition was 13.5%. In the case of `COc1ccc(CC(=O)c2ccc(O)cc2O)cc1OC`, the inhibition is reported as 6.86%. For `CC(C)(C)c1ccc(S(=O)(=O)NCC2CCN(C(=O)C(=O)c3cc4ccccc4o3)CC2)cc1`, the inhibition was 24.1% (active). In the case of `Cn1nc(C(F)(F)F)c(C(=O)Nc2cccc(C(F)(F)F)c2)c1SCc1ccc(Cl)cc1`, the inhibition is reported as 37.8% (active). `CCOc1ccccc1CNS(=O)(=O)c1cc(-c2cc(C)no2)ccc1C` was tested, and the inhibition was 1.34%. Compound `COCCNC(=O)C(c1ccc(C)o1)N(Cc1ccccc1)C(=O)Cn1nnc2ccccc21` (stereo not given) has an inhibition of -7.67%. In the case of `O=C(CSc1nnc(Nc2ccccc2)s1)Nc1cccnc1Cl`, the inhibition is reported as 10.6%. With `COc1ccc(S(=O)(=O)N2CCN(C(C)C(=O)Nc3ccc(C(C)C)cc3)CC2)cc1` (stereo not given) the inhibition was 20.5% (active). For `C=C(C)COc1ccc(-c2n[nH]c(C)c2-c2ccccc2)c(O)c1`, the inhibition was 40.8% (active). `Cc1ccccc1C(=O)Nc1ccccc1Sc1ccccc1` showed an inhibition of 10.7%. `Cc1nnc(SCC(=O)Nn2cnnc2)s1` gave an inhibition of -7.63%. Compound `O=C(c1ccccc1)N1CCN(c2ccc([N+](=O)[O-])c(NCc3ccco3)c2)CC1` has an inhibition of 14.8%. For `COc1ccc(S(=O)(=O)Nc2ccc(O)c(Sc3nc4ccccc4s3)c2)cc1`, the inhibition was 20.5% (active). Work on `Cn1nc(C(F)(F)F)c2cc(NC(=O)OCC(C)(C)C)sc21` yielded an inhibition of 13%. For `O=C1[C@H]2[C@@H](c3ccc(C(F)(F)F)cc3)N[C@]3(CCCN(Cc4ccc(Br)cc4)C3=O)[C@H]2C(=O)N1Cc1ccccc1`, the inhibition was 32.2% (active). With `CCc1cccc(NC(=O)COC(=O)C2CCN(c3ccc(C(F)(F)F)cn3)CC2)c1` the inhibition was 25.6% (active). `O=C(NCc1ccccc1)C1=C[C@@H](c2ccc(C(F)(F)F)cc2)C[C@@H](OCc2ccc(CO)cc2)O1` was tested, and the inhibition was 44.5% (active). For `CCOc1ccc(-n2c(SCC(=O)Nc3cc(C)c(NC(=O)c4ccccc4)cc3OC)nnc2-c2cccs2)cc1`, the inhibition was 8.96%. In the case of `CC(C)(C)OC(=O)CNC(=O)c1[nH]cnc1C(=O)N[C@@H](Cc1ccccc1)C(=O)OCc1ccccc1`, the inhibition is reported as 42.9% (active). For `C=CCOc1ccccc1/C=N/NC(=O)Cc1ccccc1`, the inhibition was -0.63%. In the case of `COc1cccc(/C=N/NC(=O)c2cccc([N+](=O)[O-])c2)c1OS(=O)(=O)c1ccc(C)cc1`, the inhibition is reported as 27.1% (active). In the case of `O=C(CC1SC(=Nc2ccccc2)N(Cc2ccccn2)C1=O)Nc1cccc(Cl)c1` (stereo not given), the inhibition is reported as 35% (active). With `COc1ccc(Cn2cc(CN3CCS(=O)(=O)N(Cc4ccc(-c5cccc(Cl)c5)cc4)C(C)C3=O)nn2)cc1` (stereo not given) the inhibition was 18%. `COc1ccc(C(CNC(=O)c2cc(S(=O)(=O)Nc3cccc(C)c3)ccc2C)N2CCCC2)cc1` (stereo not given) gave an inhibition of 6.83%. With `CC1(C)C=Cc2c(ccc3c2OC[C@@H](c2ccc(O)cc2O)C3)O1` the inhibition was 24.2% (active). For `Cc1ccc(S(=O)(=O)N2CCN(C(=O)COC(=O)c3c(C)cc(C)cc3C)CC2)c(C)c1`, the inhibition was 18.9%. For `O=C(Nn1c(SCc2ccc([N+](=O)[O-])cc2)nc2ccccc2c1=O)c1ccc(F)cc1`, the inhibition was 30.6% (active). `COc1ccc(C(=O)Nc2ccc(C3(C#N)CCCC3)cc2)cc1OC` was tested, and the inhibition was -1.52%. For `COc1ccc(-c2ccc(CN3C(CC(C)C)C(=O)N(Cc4cn(CC5CCCCC5)nn4)CCS3(=O)=O)cc2)cc1` (stereo not given), the inhibition was 26.9% (active).
